Source: ChEMBL document CHEMBL4354879, “Bioisosteric Discovery of NPA101.3, a Second-Generation RET/VEGFR2 Inhibitor Optimized for Single-Agent Polypharmacology” (J Med Chem, 2020)
pIC50: −log10 of the molar value. Active and inactive are the calls of the source. The calls are words filed in the database; no cut-off is given here.

How the values were obtained:
[1] = target: Proto-oncogene tyrosine-protein kinase receptor Ret (Homo sapiens, UniProt P07949); assay: Binding affinity to recombinant phosphorylated RET kinase domain (705 to 1013 residues) (unknown origin) expressed in baculovirus infected Sf9 insect cells assessed as change in melting temperature at 40 uM measured over 240 mins by sypro orange dye based thermal shift assay
Sequence of Proto-oncogene tyrosine-protein kinase receptor Ret (P07949 whole entry, the tested form may be a part): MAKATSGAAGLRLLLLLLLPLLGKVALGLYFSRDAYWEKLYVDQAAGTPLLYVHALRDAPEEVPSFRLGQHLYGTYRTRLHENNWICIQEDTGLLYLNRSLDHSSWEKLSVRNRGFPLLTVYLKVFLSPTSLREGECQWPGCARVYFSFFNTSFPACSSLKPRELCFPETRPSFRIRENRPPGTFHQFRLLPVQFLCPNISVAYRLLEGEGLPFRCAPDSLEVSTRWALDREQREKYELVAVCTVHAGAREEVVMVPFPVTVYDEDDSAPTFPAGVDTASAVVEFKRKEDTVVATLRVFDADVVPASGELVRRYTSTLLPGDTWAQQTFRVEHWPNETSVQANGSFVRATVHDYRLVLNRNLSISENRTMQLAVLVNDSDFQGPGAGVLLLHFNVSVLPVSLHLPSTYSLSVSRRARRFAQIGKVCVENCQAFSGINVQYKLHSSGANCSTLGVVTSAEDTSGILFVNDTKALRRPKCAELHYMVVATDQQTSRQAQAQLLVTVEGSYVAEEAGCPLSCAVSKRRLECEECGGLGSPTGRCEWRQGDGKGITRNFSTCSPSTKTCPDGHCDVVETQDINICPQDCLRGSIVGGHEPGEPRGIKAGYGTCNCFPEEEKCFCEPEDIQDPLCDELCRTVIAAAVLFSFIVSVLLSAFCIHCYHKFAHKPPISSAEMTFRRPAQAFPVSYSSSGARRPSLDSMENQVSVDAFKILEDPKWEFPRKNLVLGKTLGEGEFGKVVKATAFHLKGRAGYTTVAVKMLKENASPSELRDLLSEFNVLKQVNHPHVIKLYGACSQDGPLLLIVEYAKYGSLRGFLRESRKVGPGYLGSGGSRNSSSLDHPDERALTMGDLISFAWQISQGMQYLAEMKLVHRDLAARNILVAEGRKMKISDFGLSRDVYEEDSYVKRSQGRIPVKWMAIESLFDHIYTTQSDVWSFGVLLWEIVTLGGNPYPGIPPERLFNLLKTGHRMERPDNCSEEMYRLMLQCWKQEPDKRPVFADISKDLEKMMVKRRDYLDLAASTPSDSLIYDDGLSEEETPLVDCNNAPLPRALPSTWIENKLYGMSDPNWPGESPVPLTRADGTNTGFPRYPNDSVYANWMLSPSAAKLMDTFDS

[2] = target: Tyrosine-protein kinase HCK (Homo sapiens) (UniProt P08631); assay: Binding affinity to wild-type human full length HCK (M22 to P526 residues) expressed in bacterial expression system at 100 nM by Kinomescan method relative to control
Sequence of Tyrosine-protein kinase HCK (Homo sapiens) (P08631 2-526 limits assumed): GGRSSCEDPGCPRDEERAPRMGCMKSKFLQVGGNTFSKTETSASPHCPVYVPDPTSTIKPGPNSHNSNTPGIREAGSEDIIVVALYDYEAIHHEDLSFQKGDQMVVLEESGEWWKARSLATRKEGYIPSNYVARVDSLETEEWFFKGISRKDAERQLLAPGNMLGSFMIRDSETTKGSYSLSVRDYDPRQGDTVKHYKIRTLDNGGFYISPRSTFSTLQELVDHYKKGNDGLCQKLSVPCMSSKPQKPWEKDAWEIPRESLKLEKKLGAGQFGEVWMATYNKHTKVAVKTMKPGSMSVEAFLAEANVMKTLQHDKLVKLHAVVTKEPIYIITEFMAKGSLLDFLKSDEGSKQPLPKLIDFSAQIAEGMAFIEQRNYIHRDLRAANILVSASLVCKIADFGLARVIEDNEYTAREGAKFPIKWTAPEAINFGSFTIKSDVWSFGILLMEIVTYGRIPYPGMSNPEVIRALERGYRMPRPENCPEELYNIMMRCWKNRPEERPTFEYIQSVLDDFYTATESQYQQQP

[3] = target: T1, SHC-transforming protein 1 (Homo sapiens) (UniProt P29353); assay: Effect on SHC phosphorylation in RET deficient human Nthy-ori 3-1 cells at 1 to 100 nM measured after 2 hrs by western blot analysis
T1 sequence (whole entry): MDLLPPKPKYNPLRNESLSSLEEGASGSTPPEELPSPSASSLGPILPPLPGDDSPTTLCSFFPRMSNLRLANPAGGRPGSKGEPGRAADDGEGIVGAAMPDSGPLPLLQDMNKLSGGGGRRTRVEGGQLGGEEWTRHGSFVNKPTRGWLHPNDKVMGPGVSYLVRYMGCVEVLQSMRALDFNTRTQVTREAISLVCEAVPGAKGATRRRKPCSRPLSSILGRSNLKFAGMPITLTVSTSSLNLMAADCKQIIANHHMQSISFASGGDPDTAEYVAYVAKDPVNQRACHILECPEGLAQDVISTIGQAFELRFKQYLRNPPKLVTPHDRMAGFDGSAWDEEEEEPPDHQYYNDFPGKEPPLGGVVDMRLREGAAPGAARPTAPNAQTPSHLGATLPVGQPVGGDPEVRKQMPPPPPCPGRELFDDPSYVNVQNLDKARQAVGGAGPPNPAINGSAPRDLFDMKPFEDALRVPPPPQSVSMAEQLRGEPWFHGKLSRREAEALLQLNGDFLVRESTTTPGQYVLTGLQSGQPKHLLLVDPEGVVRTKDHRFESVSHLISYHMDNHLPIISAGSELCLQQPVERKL

[4] = target: Centrosomal protein 43/RET (Homo sapiens) (UniProt P07949+O95684); assay: Inhibition of FGFR1OP/RET isoform 9 (unknown origin) expressed in mouse NIH/3T3 cells assessed as reduction in RET phosphorylation at Y1062 residue at 1 to 100 nM measured after 2 hrs by Western blot analysis; assay type: cell-based
Sequence of Centrosomal protein 43/RET (Homo sapiens) (O95684 whole entry, looked up, canonical isoform): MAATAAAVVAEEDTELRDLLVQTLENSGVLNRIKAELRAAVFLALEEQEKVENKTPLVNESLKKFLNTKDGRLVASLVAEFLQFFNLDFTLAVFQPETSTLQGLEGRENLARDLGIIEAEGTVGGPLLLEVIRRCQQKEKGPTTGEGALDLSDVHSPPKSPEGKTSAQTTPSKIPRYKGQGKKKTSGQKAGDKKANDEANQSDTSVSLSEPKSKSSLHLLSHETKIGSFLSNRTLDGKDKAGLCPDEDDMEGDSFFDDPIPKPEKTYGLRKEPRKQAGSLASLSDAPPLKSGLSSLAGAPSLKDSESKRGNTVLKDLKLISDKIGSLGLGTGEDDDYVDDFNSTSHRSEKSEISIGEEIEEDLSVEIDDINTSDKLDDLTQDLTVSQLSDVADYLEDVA
Sequence of Centrosomal protein 43/RET (Homo sapiens) (P07949 whole entry, looked up, canonical isoform): as the sequence (P07949 whole entry, the tested form may be a part) above
In short: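 Serum-starved RAT1 (RET point mutants) or NIH3T3 (RET rearrangements) cells expressing short RET-9 isoform, treated 2 h; 50 μg total lysate immunoblotted with anti-phospho-Y1062 and anti-phospho-Y905 RET antibodies, normalized to total RET; ECL detection. Compound from 50 mM DMSO stock diluted in growth medium.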

[5] = tested on: Proto-oncogene tyrosine-protein kinase receptor Ret (Homo sapiens), P07949 [C634W]; assay: Inhibition of Ret isoform 9 C634W mutant in human TT cells assessed as reduction in phosphorylation at Y1062 residue at 0.3 to 30 nM measured after 2 hrs by Western blot analysis; assay type: cell-based
Sequence of Proto-oncogene tyrosine-protein kinase receptor Ret (Homo sapiens), P07949 [C634W] (P07949 whole entry C634W, the tested form may be a part, canonical isoform): as the sequence (P07949 whole entry, the tested form may be a part) above, with C634W counted along it

[6] = target: T2, Coiled-coil domain-containing protein 6/Tyrosine-protein kinase receptor RET (Homo sapiens) (UniProt P07949+Q16204); assay: Inhibition of CCDC6/RET in human TPC1 cells assessed as reduction in SHC phosphorylation at 0.3 to 30 nM measured after 2 hrs by Western blot analysis; assay type: cell-based
T2 sequence (P07949 29-1114 limits assumed): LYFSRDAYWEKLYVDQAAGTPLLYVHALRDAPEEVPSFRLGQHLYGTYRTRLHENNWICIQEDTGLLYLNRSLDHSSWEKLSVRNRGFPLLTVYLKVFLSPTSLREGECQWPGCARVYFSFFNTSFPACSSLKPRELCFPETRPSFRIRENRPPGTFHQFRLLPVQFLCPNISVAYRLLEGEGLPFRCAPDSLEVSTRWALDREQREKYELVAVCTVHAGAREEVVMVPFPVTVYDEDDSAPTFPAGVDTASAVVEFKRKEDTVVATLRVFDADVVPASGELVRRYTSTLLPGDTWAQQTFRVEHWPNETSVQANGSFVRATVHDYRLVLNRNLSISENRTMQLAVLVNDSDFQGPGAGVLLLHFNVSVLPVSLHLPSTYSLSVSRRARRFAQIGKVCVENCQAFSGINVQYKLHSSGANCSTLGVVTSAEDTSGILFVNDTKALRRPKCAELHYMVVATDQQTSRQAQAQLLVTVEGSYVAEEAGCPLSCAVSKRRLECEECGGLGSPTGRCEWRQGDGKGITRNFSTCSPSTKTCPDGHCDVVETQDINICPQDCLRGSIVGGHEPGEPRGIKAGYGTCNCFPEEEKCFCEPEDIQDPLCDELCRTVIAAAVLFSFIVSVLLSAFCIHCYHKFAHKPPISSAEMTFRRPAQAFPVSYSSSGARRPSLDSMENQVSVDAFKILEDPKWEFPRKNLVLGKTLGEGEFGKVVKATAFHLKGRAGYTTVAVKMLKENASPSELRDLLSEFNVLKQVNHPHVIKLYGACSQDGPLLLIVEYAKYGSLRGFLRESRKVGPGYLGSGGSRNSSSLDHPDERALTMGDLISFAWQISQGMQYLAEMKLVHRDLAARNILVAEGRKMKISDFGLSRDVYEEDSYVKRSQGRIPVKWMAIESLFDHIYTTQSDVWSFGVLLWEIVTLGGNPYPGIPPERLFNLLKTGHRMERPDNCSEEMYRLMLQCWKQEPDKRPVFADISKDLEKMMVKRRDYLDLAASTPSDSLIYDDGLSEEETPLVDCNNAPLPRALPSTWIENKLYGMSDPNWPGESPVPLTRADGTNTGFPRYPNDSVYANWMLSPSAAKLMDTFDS
T2 sequence (Q16204 2-474 partner limits assumed): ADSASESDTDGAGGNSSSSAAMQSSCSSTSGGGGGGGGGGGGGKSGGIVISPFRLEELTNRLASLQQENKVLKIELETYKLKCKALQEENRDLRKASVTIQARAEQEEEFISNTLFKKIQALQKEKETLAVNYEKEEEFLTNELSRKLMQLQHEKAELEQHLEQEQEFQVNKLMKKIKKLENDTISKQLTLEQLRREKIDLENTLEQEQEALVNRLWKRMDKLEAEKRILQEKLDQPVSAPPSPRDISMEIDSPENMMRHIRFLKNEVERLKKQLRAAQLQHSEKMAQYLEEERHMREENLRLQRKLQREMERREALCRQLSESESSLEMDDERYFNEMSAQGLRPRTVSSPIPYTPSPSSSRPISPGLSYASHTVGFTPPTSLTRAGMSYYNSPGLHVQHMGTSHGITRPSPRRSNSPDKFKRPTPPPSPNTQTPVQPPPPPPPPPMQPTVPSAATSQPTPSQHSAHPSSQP

[7] = target: T2, Coiled-coil domain-containing protein 6/Tyrosine-protein kinase receptor RET (Homo sapiens); assay: Inhibition of CCDC6/RET in human LC2/ad cells assessed as reduction in SHC phosphorylation at 0.3 to 30 nM measured after 2 hrs by Western blot analysis; assay type: cell-based
[8] = target: T1, SHC-transforming protein 1 (Homo sapiens); assay: Effect on SHC phosphorylation in RET deficient human PC9 cells at 1 to 100 nM measured after 2 hrs by western blot analysis
Calu-1 = assay: Cytotoxicity against RET deficient human Calu1 cells supplemented with fresh medium containing compound for every 2 to 3 days measured during compound dosing; assay type: functional, cell-based
In short: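 Human RET-negative lines were seeded in six-well plates at 10000 cells/well, in 5% FCS (Nthy-ori-3-1) or 10% FCS (BCPAP, 8505-C, CALU-1, A549, PC-9). Drug or vehicle was added the day after plating, with medium changed every 2–3 days. Cells were counted every 2–3 days. IC50 was fitted from the last day of the growth curves.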

[9] = Toxicity in BALB/c nu/nu mouse assessed as change in albumin level at 10 mg/kg, po administered daily for 7 days; assay type: organism-based; details: in vivo, 168 h
In short: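 Mice dosed orally with 10 mg/kg/day for 7 days; standard blood markers of organ damage measured.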

Mus musculus = assay: In vivo inhibition of RET isoform 9 C634Y mutant transfected in mouse NIH/3T3 cells implanted BALB/c nu/nu mouse assessed as reduction in MAPK phosphorylation at 3 mg/kg, po administered once daily via gavage for 2 days measured 3 hrs post-last dose by Western blot analysis

ΔTm [1]: 16 °C
Activity [2]: > 90%
Activity [3]: inactive
inhibition [4]: Active
inhibition [5]: Active
inhibition [6]: Active
inhibition [7]: Active
Activity [8]: inactive
Structure (SMILES): CC(C)(C)c1cc(NC(=O)Cc2ccc(-n3cnc4cc(-c5ccc(S(C)(=O)=O)cc5)ccc43)cc2)no1
pIC50 (Calu-1): < 7.00
Activity [9]: Non-Toxic
inhibition (Mus musculus): Active
